# From ChEMBL document CHEMBL1944596, “7,8-dichloro-1-oxo-β-carbolines as a versatile scaffold for the development of potent and selective kinase inhibitors with unusual binding modes” (J Med Chem, 2012)
# pIC50: −log10 of the molar value.
# Tests used:
# [1] = Growth inhibition of human SEM cells after 48 hrs by WST-1 assay; assay type: functional, cell-based
# In short: (§1)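 Compound (0–10 μM) added to the culture medium and incubated 48 h. Proliferation and viability read by WST-1 reagent. Survival expressed as percentage of control cultures and IC50 derived by curve fitting.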
# [2] = Growth inhibition of human RS4:11 cells after 48 hrs by WST-1 assay; assay type: functional, cell-based; details: RS4-11, 48 h; in short: as §1
# K562 = experiment: Growth inhibition of human K562 cells after 48 hrs by WST-1 assay; assay type: functional, cell-based; details: K562, 48 h; in short: as §1
# MOLM-13 = experiment: Growth inhibition of human MOLM13 cells after 48 hrs by WST-1 assay; assay type: functional, cell-based; details: MOLM-13, 48 h
# In short: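 Inhibitor at 0–10 μM added to the culture medium for 48 h. Proliferation and viability were read with WST-1 reagent. Survival was expressed as a percentage of control cultures, and IC50 was fitted from the concentration series.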
# MV4-11 = experiment: Growth inhibition of human MV4-11 cells after 48 hrs by WST-1 assay; assay type: functional, cell-based; details: MV4-11, 48 h; in short: as §1
# [3] = molecular target: Death-associated protein kinase 3 (Homo sapiens) (UniProt O43293); experiment: Binding affinity to N-terminus His6-tagged DAPK3 expressed in Escherichia coli BL21 (DE3) cells coexpressing pCOEX assessed as change in thermal denaturation at 10 uM by thermal stability shift assay
# In short: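 DAPK3 was expressed in E. coli grown in TB with kanamycin and chloramphenicol at 37 °C, cooled to 25 °C, and induced with 0.5 mM IPTG. Binding was read as thermal-shift ΔTm in °C.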
# [4] = molecular target: Dual specificity protein kinase CLK1 (Homo sapiens) (UniProt P49759); experiment: Binding affinity to CLK1 assessed as change in thermal denaturation at 10 uM by thermal stability shift assay
# In short: (§2)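 Each compound was screened across a kinase panel by thermal stability shift assay. The read-out was the shift in protein melting temperature (ΔTm, in °C) relative to the unliganded kinase. A ΔTm of 4.0 °C served as the hit cutoff.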
# [5] = molecular target: T1, Serine/threonine-protein kinase 17B (Homo sapiens) (UniProt O94768); experiment: Binding affinity to DRAK2 assessed as change in thermal denaturation at 10 uM by thermal stability shift assay; in short: as §2
# T1 sequence (whole entry): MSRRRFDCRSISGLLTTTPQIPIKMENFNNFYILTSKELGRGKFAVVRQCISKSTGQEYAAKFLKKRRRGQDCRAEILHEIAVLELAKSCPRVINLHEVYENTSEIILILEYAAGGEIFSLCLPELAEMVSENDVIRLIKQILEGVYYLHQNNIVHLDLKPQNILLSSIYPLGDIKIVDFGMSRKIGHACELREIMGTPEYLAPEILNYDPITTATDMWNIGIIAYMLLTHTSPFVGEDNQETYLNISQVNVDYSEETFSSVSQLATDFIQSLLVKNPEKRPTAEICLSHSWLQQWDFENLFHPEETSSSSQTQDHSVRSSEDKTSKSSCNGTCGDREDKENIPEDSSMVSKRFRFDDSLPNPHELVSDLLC
# [6] = molecular target: T2, Serine/threonine-protein kinase 17A (Homo sapiens) (UniProt Q9UEE5); experiment: Binding affinity to DRAK1 assessed as change in thermal denaturation at 10 uM by thermal stability shift assay; in short: as §2
# T2 sequence (whole entry): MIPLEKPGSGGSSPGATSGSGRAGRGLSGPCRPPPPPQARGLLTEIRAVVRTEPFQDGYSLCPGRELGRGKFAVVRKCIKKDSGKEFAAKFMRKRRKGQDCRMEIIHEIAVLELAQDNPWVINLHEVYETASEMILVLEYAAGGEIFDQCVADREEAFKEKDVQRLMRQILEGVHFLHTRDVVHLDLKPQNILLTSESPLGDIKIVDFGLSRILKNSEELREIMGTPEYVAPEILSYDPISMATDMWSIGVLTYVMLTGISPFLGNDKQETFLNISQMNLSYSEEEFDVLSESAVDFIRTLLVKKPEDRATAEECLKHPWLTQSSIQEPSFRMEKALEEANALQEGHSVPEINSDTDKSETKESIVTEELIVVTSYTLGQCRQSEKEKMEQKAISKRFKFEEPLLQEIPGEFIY
# [7] = molecular target: T3, Cyclin-G-associated kinase (Homo sapiens) (UniProt O14976); experiment: Binding affinity to GAK assessed as change in thermal denaturation at 10 uM by thermal stability shift assay; in short: as §2
# T3 sequence (whole entry): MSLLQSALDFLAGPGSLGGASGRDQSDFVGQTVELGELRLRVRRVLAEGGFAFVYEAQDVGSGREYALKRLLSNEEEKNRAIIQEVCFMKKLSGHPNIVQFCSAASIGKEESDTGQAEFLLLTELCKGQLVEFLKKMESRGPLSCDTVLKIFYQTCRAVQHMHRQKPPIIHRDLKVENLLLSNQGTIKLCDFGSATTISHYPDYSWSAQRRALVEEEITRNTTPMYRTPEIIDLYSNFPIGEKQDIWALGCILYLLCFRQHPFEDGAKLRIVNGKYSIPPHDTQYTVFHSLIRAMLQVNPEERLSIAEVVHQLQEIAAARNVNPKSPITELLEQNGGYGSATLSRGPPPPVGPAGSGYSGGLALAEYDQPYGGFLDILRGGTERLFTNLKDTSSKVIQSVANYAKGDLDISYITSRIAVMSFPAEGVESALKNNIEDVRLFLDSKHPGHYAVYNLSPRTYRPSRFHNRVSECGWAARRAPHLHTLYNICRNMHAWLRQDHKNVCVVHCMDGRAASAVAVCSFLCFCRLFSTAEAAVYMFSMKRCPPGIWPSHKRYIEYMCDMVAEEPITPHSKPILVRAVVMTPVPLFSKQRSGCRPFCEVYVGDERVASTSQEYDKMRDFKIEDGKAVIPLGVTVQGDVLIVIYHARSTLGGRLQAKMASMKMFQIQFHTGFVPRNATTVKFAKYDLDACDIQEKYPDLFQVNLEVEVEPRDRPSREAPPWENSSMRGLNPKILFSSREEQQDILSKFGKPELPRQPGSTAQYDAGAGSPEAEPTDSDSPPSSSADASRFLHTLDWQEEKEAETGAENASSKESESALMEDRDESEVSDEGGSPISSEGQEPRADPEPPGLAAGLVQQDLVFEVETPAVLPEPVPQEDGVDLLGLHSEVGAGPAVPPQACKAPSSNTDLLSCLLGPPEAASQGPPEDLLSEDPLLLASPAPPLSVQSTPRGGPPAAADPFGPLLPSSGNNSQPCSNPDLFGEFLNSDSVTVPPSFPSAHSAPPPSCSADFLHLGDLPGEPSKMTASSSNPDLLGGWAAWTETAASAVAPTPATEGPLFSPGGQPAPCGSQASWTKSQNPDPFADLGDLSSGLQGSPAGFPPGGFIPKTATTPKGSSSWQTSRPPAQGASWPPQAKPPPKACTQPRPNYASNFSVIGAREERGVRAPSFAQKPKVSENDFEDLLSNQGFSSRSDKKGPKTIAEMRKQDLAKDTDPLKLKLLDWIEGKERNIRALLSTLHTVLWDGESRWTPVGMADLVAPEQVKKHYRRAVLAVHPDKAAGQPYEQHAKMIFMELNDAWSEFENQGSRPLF
# [8] = molecular target: Dual specificity protein kinase CLK4 (Homo sapiens) (UniProt Q9HAZ1); experiment: Binding affinity to CLK4 assessed as change in thermal denaturation at 10 uM by thermal stability shift assay; in short: as §2
# [9] = molecular target: T4, Myosin light chain kinase family member 4 (Homo sapiens) (UniProt Q86YV6); experiment: Binding affinity to SGK085 assessed as change in thermal denaturation at 10 uM by thermal stability shift assay; in short: as §2
# T4 sequence (whole entry): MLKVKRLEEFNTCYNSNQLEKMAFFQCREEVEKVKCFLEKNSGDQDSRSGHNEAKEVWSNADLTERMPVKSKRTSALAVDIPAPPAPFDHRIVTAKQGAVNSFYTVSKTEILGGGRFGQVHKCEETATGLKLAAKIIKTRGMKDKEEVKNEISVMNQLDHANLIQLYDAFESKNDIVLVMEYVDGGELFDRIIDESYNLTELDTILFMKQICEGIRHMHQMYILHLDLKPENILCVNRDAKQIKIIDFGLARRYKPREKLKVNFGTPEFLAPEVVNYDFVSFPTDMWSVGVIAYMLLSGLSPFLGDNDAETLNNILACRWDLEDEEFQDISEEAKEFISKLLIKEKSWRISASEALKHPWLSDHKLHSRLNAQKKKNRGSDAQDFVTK
# [10] = molecular target: Serine/threonine-protein kinase pim-1 (Homo sapiens, UniProt P11309); experiment: Binding affinity to PIM1 assessed as change in thermal denaturation at 10 uM by thermal stability shift assay; in short: as §2
# [11] = molecular target: AP2-associated protein kinase 1 (Homo sapiens) (UniProt Q2M2I8); experiment: Binding affinity to AAK1 assessed as change in thermal denaturation at 10 uM by thermal stability shift assay; in short: as §2
# [12] = molecular target: Serine/threonine-protein kinase pim-3 (Homo sapiens, UniProt Q86V86); experiment: Binding affinity to PIM3 assessed as change in thermal denaturation at 10 uM by thermal stability shift assay; in short: as §2
# [13] = molecular target: Casein kinase II subunit alpha' (Homo sapiens) (UniProt P19784); experiment: Binding affinity to CK2alpha2 assessed as change in thermal denaturation at 10 uM by thermal stability shift assay; in short: as §2
# Sequence of Casein kinase II subunit alpha' (Homo sapiens) (P19784 whole entry, looked up): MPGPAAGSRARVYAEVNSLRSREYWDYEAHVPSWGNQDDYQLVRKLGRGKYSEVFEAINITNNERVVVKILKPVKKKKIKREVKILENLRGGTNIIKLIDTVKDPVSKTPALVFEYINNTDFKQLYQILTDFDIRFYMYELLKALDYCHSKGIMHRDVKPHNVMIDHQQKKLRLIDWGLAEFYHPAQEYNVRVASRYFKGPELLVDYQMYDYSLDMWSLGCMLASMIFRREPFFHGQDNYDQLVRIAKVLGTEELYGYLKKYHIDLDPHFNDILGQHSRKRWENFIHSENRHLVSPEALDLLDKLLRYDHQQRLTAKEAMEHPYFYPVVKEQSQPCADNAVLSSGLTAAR
# Sequence of Death-associated protein kinase 3 (Homo sapiens) (O43293 whole entry, looked up): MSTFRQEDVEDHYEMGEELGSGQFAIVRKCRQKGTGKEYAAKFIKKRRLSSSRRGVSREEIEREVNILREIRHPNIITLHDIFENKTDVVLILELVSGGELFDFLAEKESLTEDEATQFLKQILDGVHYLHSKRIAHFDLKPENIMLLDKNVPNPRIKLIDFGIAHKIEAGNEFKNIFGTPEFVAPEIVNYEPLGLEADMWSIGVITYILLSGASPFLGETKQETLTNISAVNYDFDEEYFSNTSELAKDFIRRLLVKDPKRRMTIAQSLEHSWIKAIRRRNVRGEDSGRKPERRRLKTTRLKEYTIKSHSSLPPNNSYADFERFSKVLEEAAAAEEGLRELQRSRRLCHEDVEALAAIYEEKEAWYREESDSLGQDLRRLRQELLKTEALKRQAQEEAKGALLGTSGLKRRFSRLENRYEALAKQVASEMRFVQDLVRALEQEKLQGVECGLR
# Sequence of Dual specificity protein kinase CLK1 (Homo sapiens) (P49759 whole entry, looked up): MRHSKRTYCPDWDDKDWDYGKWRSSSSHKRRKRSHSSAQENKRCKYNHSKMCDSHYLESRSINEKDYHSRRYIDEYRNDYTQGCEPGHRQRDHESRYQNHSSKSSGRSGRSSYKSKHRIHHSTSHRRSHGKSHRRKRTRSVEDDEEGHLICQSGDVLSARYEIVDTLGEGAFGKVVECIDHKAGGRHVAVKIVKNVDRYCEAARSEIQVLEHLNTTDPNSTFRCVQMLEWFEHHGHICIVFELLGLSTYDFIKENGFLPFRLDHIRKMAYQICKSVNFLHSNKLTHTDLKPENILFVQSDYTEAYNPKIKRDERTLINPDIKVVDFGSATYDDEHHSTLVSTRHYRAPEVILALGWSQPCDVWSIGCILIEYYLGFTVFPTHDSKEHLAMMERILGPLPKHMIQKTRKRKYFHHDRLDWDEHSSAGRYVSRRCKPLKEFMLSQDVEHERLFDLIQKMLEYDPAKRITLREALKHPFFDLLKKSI
# Sequence of AP2-associated protein kinase 1 (Homo sapiens) (Q2M2I8 whole entry, looked up): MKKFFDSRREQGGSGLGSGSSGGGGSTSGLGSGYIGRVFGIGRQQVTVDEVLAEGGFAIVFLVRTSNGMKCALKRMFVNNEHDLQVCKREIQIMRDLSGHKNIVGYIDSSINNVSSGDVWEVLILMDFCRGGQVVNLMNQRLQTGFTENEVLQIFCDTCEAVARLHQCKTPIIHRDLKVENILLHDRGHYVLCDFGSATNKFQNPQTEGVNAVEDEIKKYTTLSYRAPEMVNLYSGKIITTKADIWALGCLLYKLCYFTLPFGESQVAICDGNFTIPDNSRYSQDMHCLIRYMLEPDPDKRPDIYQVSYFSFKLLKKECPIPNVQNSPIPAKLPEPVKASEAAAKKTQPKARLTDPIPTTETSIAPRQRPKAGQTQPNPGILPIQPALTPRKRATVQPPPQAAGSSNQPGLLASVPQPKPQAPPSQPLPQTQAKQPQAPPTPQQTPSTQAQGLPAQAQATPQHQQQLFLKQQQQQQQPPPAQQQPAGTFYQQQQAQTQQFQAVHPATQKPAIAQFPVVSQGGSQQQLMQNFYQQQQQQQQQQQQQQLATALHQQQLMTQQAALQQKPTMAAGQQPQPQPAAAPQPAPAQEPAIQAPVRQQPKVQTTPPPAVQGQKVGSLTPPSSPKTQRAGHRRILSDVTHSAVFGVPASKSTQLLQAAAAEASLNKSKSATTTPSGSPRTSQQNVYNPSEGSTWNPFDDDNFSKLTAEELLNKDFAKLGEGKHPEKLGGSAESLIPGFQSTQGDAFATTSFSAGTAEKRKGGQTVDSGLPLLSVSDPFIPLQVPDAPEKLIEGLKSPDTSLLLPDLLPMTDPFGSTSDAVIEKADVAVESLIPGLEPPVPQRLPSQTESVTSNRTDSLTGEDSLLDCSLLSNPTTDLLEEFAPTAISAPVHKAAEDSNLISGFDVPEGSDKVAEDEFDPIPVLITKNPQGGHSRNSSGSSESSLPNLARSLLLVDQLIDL
# Sequence of Serine/threonine-protein kinase pim-1 (P11309 whole entry, looked up): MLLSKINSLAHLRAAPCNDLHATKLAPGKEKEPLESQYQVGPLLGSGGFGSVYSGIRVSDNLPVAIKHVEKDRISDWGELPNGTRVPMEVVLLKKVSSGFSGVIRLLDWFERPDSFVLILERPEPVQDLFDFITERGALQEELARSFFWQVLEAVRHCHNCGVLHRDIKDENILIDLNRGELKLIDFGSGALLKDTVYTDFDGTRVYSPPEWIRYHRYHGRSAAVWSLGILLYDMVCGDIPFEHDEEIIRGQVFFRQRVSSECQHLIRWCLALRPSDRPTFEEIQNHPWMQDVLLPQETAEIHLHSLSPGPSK
# Sequence of Dual specificity protein kinase CLK4 (Homo sapiens) (Q9HAZ1 whole entry, looked up): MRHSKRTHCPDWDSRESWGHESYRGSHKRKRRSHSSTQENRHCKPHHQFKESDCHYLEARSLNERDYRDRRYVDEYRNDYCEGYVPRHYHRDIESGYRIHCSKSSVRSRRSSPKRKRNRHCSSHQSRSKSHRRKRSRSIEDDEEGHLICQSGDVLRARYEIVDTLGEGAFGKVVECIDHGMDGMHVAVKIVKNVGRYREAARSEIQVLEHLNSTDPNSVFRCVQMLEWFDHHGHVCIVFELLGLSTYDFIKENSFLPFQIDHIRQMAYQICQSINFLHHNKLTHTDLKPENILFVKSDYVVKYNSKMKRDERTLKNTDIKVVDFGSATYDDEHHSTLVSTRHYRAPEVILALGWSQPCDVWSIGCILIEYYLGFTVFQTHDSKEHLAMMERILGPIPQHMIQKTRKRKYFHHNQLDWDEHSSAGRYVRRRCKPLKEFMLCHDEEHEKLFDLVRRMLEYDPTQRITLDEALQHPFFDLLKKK
Structure (SMILES),pIC50 [1],pIC50 [2],pIC50 (K562),pIC50 (MOLM-13),pIC50 (MV4-11),ΔTm [3] [°C],ΔTm [4] [°C],ΔTm [5] [°C],ΔTm [6] [°C],ΔTm [7] [°C],ΔTm [8] [°C],ΔTm [9] [°C],ΔTm [10] [°C],ΔTm [11] [°C],ΔTm [12] [°C],ΔTm [13] [°C]
CC(=O)c1cccc(-c2cnc3ccc(NCC4CC4)nn23)c1,5.22,5.06,5.10,6.52,6.40,–,–,–,–,–,–,–,–,–,–,–
Cn1c2c(c3ccc(Cl)c(Cl)c31)C(C#N)C1(CCCCC1)NC2=O (racemic),–,–,–,–,–,4.7,4,2.9,3,0.9,1.1,0.5,4.7,1.7,4,0.8
